Measured values taken from ChEMBL document CHEMBL5058577, “EUbOPEN Chemogenomics Library 2 (Multiplex)” (2022).

Tested on: HEK-293T
Experiment: Multiplex assay against HEK293T
Type: toxicity, cell-based
Conditions: human
How it was run: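 Imaging took place on a CQ1 microscope at 37°C and 5% CO2 once compound had been added to live cells stained at seeding with Hoechst33342, BioTracker Green Microtubule Cytoskeleton Dye, MitoTracker Red and Annexin V Alexa Fluor 680. CellPathfinder machine-learning gating classed cells as Hoechst high-intensity objects or normal cells, classed normal cells as having healthy, pyknosed or fragmented nuclei, and classed pyknosed cells as mitotic or apoptotic. Tubulin, mitochondrial-mass and membrane-permeability phenotypes are per cents of the healthy-nucleus cells.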

[1] = 12 h, 1 µM, compound concentration 1 uM, replicate 1
[2] = 12 h, 1 µM, compound concentration 1 uM, replicate 2
[3] = 12 h, 10 µM, compound concentration 10 uM, replicate 1
[4] = 12 h, 10 µM, compound concentration 10 uM, replicate 2
[5] = 24 h, 1 µM, compound concentration 1 uM, replicate 1
[6] = 24 h, 1 µM, compound concentration 1 uM, replicate 2
[7] = 24 h, 10 µM, compound concentration 10 uM, replicate 1
[8] = 24 h, 10 µM, compound concentration 10 uM, replicate 2
[9] = 48 h, 1 µM, compound concentration 1 uM, replicate 1
[10] = 48 h, 1 µM, compound concentration 1 uM, replicate 2
[11] = 48 h, 10 µM, compound concentration 10 uM, replicate 1
[12] = 48 h, 10 µM, compound concentration 10 uM, replicate 2

Compound: CC(C)C[C@H](CO)Nc1nc(S[C@@H](C)c2ccccc2)nc2nc(N)sc12 [AZD-8797]
- Population Apoptotic (%) [1]: 39%
- Population Fragmented Nuclei (%) [1]: 2%
- Population Healthy Nuclei (%) [1]: 81%
- Population Hoechst High Intensity Objects (%) [1]: 4%
- Population Membrane Permeable-Phenotype (%) [1]: 0%
- Population Mitochondria Different-Phenotype (%) [1]: 44%
- Population Mitotic Cells (%) [1]: 60%
- Population Normal (%) [1]: 95%
- Population Pyknosed Nuclei (%) [1]: 15%
- Population Tubulin-Different-Phenotype (%) [1]: 27%
- Total Cell Count [1]: 326
- Population Apoptotic (%) [2]: 46%
- Population Fragmented Nuclei (%) [2]: 8%
- Population Healthy Nuclei (%) [2]: 72%
- Population Hoechst High Intensity Objects (%) [2]: 7%
- Population Mitochondria Different-Phenotype (%) [2]: 57%
- Population Mitotic Cells (%) [2]: 53%
- Population Normal (%) [2]: 92%
- Population Pyknosed Nuclei (%) [2]: 18%
- Population Tubulin-Different-Phenotype (%) [2]: 22%
- Total Cell Count [2]: 356
- Population Apoptotic (%) [3]: 65%
- Population Fragmented Nuclei (%) [3]: 9%
- Population Healthy Nuclei (%) [3]: 71%
- Population Hoechst High Intensity Objects (%) [3]: 10%
- Population Membrane Permeable-Phenotype (%) [3]: 0%
- Population Mitochondria Different-Phenotype (%) [3]: 70%
- Population Mitotic Cells (%) [3]: 34%
- Population Normal (%) [3]: 89%
- Population Pyknosed Nuclei (%) [3]: 18%
- Population Tubulin-Different-Phenotype (%) [3]: 56%
- Total Cell Count [3]: 279
- Population Apoptotic (%) [4]: 67%
- Population Fragmented Nuclei (%) [4]: 6%
- Population Healthy Nuclei (%) [4]: 75%
- Population Mitochondria Different-Phenotype (%) [4]: 75%
- Population Mitotic Cells (%) [4]: 32%
- Population Tubulin-Different-Phenotype (%) [4]: 39%
- Total Cell Count [4]: 345
- Population Apoptotic (%) [5]: 37%
- Population Fragmented Nuclei (%) [5]: 7%
- Population Healthy Nuclei (%) [5]: 76%
- Population Hoechst High Intensity Objects (%) [5]: 3%
- Population Membrane Permeable-Phenotype (%) [5]: 0%
- Population Mitochondria Different-Phenotype (%) [5]: 25%
- Population Mitotic Cells (%) [5]: 62%
- Population Normal (%) [5]: 97%
- Population Pyknosed Nuclei (%) [5]: 15%
- Population Tubulin-Different-Phenotype (%) [5]: 16%
- Total Cell Count [5]: 400
- Population Apoptotic (%) [6]: 45%
- Population Healthy Nuclei (%) [6]: 81%
- Population Hoechst High Intensity Objects (%) [6]: 5%
- Population Mitochondria Different-Phenotype (%) [6]: 42%
- Population Mitotic Cells (%) [6]: 54%
- Population Normal (%) [6]: 94%
- Population Pyknosed Nuclei (%) [6]: 11%
- Population Tubulin-Different-Phenotype (%) [6]: 14%
- Total Cell Count [6]: 421
- Population Apoptotic (%) [7]: 54%
- Population Fragmented Nuclei (%) [7]: 8%
- Population Healthy Nuclei (%) [7]: 73%
- Population Hoechst High Intensity Objects (%) [7]: 9%
- Population Membrane Permeable-Phenotype (%) [7]: 0%
- Population Mitochondria Different-Phenotype (%) [7]: 64%
- Population Mitotic Cells (%) [7]: 45%
- Population Normal (%) [7]: 90%
- Population Pyknosed Nuclei (%) [7]: 17%
- Population Tubulin-Different-Phenotype (%) [7]: 39%
- Total Cell Count [7]: 346
- Population Apoptotic (%) [8]: 51%
- Population Fragmented Nuclei (%) [8]: 9%
- Population Healthy Nuclei (%) [8]: 77%
- Population Hoechst High Intensity Objects (%) [8]: 8%
- Population Mitochondria Different-Phenotype (%) [8]: 71%
- Population Mitotic Cells (%) [8]: 48%
- Population Normal (%) [8]: 91%
- Population Pyknosed Nuclei (%) [8]: 12%
- Population Tubulin-Different-Phenotype (%) [8]: 36%
- Total Cell Count [8]: 393
- Population Apoptotic (%) [9]: 43%
- Population Fragmented Nuclei (%) [9]: 15%
- Population Healthy Nuclei (%) [9]: 78%
- Population Hoechst High Intensity Objects (%) [9]: 1%
- Population Membrane Permeable-Phenotype (%) [9]: 0%
- Population Mitochondria Different-Phenotype (%) [9]: 16%
- Population Mitotic Cells (%) [9]: 56%
- Population Normal (%) [9]: 98%
- Population Pyknosed Nuclei (%) [9]: 6%
- Population Tubulin-Different-Phenotype (%) [9]: 10%
- Total Cell Count [9]: 663
- Population Apoptotic (%) [10]: 24%
- Population Fragmented Nuclei (%) [10]: 12%
- Population Healthy Nuclei (%) [10]: 79%
- Population Hoechst High Intensity Objects (%) [10]: 3%
- Population Membrane Permeable-Phenotype (%) [10]: 1%
- Population Mitochondria Different-Phenotype (%) [10]: 24%
- Population Mitotic Cells (%) [10]: 75%
- Population Normal (%) [10]: 96%
- Population Pyknosed Nuclei (%) [10]: 8%
- Population Tubulin-Different-Phenotype (%) [10]: 13%
- Total Cell Count [10]: 681
- Population Apoptotic (%) [11]: 60%
- Population Fragmented Nuclei (%) [11]: 16%
- Population Healthy Nuclei (%) [11]: 72%
- Population Hoechst High Intensity Objects (%) [11]: 7%
- Population Membrane Permeable-Phenotype (%) [11]: 0%
- Population Mitochondria Different-Phenotype (%) [11]: 57%
- Population Mitotic Cells (%) [11]: 39%
- Population Normal (%) [11]: 92%
- Population Pyknosed Nuclei (%) [11]: 11%
- Population Tubulin-Different-Phenotype (%) [11]: 28%
- Total Cell Count [11]: 416
- Population Apoptotic (%) [12]: 52%
- Population Fragmented Nuclei (%) [12]: 15%
- Population Healthy Nuclei (%) [12]: 75%
- Population Hoechst High Intensity Objects (%) [12]: 6%
- Population Mitochondria Different-Phenotype (%) [12]: 52%
- Population Mitotic Cells (%) [12]: 47%
- Population Normal (%) [12]: 93%
- Population Pyknosed Nuclei (%) [12]: 8%
- Population Tubulin-Different-Phenotype (%) [12]: 21%
- Total Cell Count [12]: 530
